What was measured:
HEK-293T = assay: Multiplex assay against HEK293T; assay type: toxicity, cell-based; conditions: human;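 on Population Tubulin-Different-Phenotype (%): share of the cells with healthy nuclei that show this phenotype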
In short: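 Imaging took place on a CQ1 microscope at 37°C and 5% CO2 once compound had been added to live cells stained at seeding with Hoechst33342, BioTracker Green Microtubule Cytoskeleton Dye, MitoTracker Red and Annexin V Alexa Fluor 680. CellPathfinder machine-learning gating classed cells as Hoechst high-intensity objects or normal cells, classed normal cells as having healthy, pyknosed or fragmented nuclei, and classed pyknosed cells as mitotic or apoptotic. Tubulin, mitochondrial-mass and membrane-permeability phenotypes are per cents of the healthy-nucleus cells.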

Fibroblast = assay: Incucyte cell viability with human fibroblast; assay type: toxicity, cell-based; conditions: 10 µM, compound concentration 10 uM; further: filed as whole numbers so only -1 and 0 and 1 occur
[1] = 12 h, 1 µM, compound concentration 1 uM, replicate 1
[2] = 12 h, 1 µM, compound concentration 1 uM, replicate 2
[3] = 12 h, 10 µM, compound concentration 10 uM, replicate 1
[4] = 12 h, 10 µM, compound concentration 10 uM, replicate 2
[5] = 24 h, 1 µM, compound concentration 1 uM, replicate 1
[6] = 24 h, 1 µM, compound concentration 1 uM, replicate 2
[7] = 24 h, 10 µM, compound concentration 10 uM, replicate 1
[8] = 24 h, 10 µM, compound concentration 10 uM, replicate 2

Compound: c1ccc2oc(-c3csc(C4CCN(Cc5nc6ncccc6[nH]5)CC4)n3)cc2c1
- Population Apoptotic (%) (HEK-293T; [1]): 23%
- Population Fragmented Nuclei (%) (HEK-293T; [1]): 23%
- Population Healthy Nuclei (%) (HEK-293T; [1]): 39%
- Population Hoechst High Intensity Objects (%) (HEK-293T; [1]): 19%
- Population Membrane Permeable-Phenotype (%) (HEK-293T; [1]): 5%
- Population Mitochondria Different-Phenotype (%) (HEK-293T; [1]): 5%
- Population Mitotic Cells (%) (HEK-293T; [1]): 76%
- Population Normal (%) (HEK-293T; [1]): 80%
- Population Pyknosed Nuclei (%) (HEK-293T; [1]): 37%
- Population Tubulin-Different-Phenotype (%) (HEK-293T; [1]): 7%
- Total Cell Count (HEK-293T; [1]): 599
- Population Apoptotic (%) (HEK-293T; [2]): 13%
- Population Fragmented Nuclei (%) (HEK-293T; [2]): 4%
- Population Healthy Nuclei (%) (HEK-293T; [2]): 83%
- Population Hoechst High Intensity Objects (%) (HEK-293T; [2]): 4%
- Population Membrane Permeable-Phenotype (%) (HEK-293T; [2]): 1%
- Population Mitochondria Different-Phenotype (%) (HEK-293T; [2]): 21%
- Population Mitotic Cells (%) (HEK-293T; [2]): 86%
- Population Normal (%) (HEK-293T; [2]): 95%
- Population Pyknosed Nuclei (%) (HEK-293T; [2]): 11%
- Population Tubulin-Different-Phenotype (%) (HEK-293T; [2]): 13%
- Total Cell Count (HEK-293T; [2]): 1174
- Population Apoptotic (%) (HEK-293T; [3]): 17%
- Population Fragmented Nuclei (%) (HEK-293T; [3]): 18%
- Population Healthy Nuclei (%) (HEK-293T; [3]): 54%
- Population Hoechst High Intensity Objects (%) (HEK-293T; [3]): 14%
- Population Membrane Permeable-Phenotype (%) (HEK-293T; [3]): 5%
- Population Mitochondria Different-Phenotype (%) (HEK-293T; [3]): 5%
- Population Mitotic Cells (%) (HEK-293T; [3]): 82%
- Population Normal (%) (HEK-293T; [3]): 85%
- Population Pyknosed Nuclei (%) (HEK-293T; [3]): 26%
- Population Tubulin-Different-Phenotype (%) (HEK-293T; [3]): 4%
- Total Cell Count (HEK-293T; [3]): 511
- Population Apoptotic (%) (HEK-293T; [4]): 12%
- Population Fragmented Nuclei (%) (HEK-293T; [4]): 6%
- Population Healthy Nuclei (%) (HEK-293T; [4]): 86%
- Population Hoechst High Intensity Objects (%) (HEK-293T; [4]): 3%
- Population Membrane Permeable-Phenotype (%) (HEK-293T; [4]): 2%
- Population Mitochondria Different-Phenotype (%) (HEK-293T; [4]): 10%
- Population Mitotic Cells (%) (HEK-293T; [4]): 87%
- Population Normal (%) (HEK-293T; [4]): 96%
- Population Pyknosed Nuclei (%) (HEK-293T; [4]): 7%
- Total Cell Count (HEK-293T; [4]): 1122
- Population Apoptotic (%) (HEK-293T; [5]): 20%
- Population Fragmented Nuclei (%) (HEK-293T; [5]): 21%
- Population Healthy Nuclei (%) (HEK-293T; [5]): 50%
- Population Hoechst High Intensity Objects (%) (HEK-293T; [5]): 15%
- Population Membrane Permeable-Phenotype (%) (HEK-293T; [5]): 8%
- Population Mitochondria Different-Phenotype (%) (HEK-293T; [5]): 10%
- Population Mitotic Cells (%) (HEK-293T; [5]): 79%
- Population Normal (%) (HEK-293T; [5]): 84%
- Population Pyknosed Nuclei (%) (HEK-293T; [5]): 28%
- Population Tubulin-Different-Phenotype (%) (HEK-293T; [5]): 13%
- Total Cell Count (HEK-293T; [5]): 538
- Population Apoptotic (%) (HEK-293T; [6]): 15%
- Population Fragmented Nuclei (%) (HEK-293T; [6]): 5%
- Population Healthy Nuclei (%) (HEK-293T; [6]): 86%
- Population Hoechst High Intensity Objects (%) (HEK-293T; [6]): 6%
- Population Membrane Permeable-Phenotype (%) (HEK-293T; [6]): 4%
- Population Mitochondria Different-Phenotype (%) (HEK-293T; [6]): 12%
- Population Mitotic Cells (%) (HEK-293T; [6]): 84%
- Population Normal (%) (HEK-293T; [6]): 93%
- Population Pyknosed Nuclei (%) (HEK-293T; [6]): 7%
- Population Tubulin-Different-Phenotype (%) (HEK-293T; [6]): 30%
- Total Cell Count (HEK-293T; [6]): 1346
- Population Apoptotic (%) (HEK-293T; [7]): 16%
- Population Fragmented Nuclei (%) (HEK-293T; [7]): 20%
- Population Healthy Nuclei (%) (HEK-293T; [7]): 60%
- Population Hoechst High Intensity Objects (%) (HEK-293T; [7]): 15%
- Population Membrane Permeable-Phenotype (%) (HEK-293T; [7]): 7%
- Population Mitochondria Different-Phenotype (%) (HEK-293T; [7]): 5%
- Population Mitotic Cells (%) (HEK-293T; [7]): 83%
- Population Normal (%) (HEK-293T; [7]): 84%
- Population Pyknosed Nuclei (%) (HEK-293T; [7]): 19%
- Population Tubulin-Different-Phenotype (%) (HEK-293T; [7]): 7%
- Total Cell Count (HEK-293T; [7]): 500
- Population Apoptotic (%) (HEK-293T; [8]): 5%
- Population Fragmented Nuclei (%) (HEK-293T; [8]): 11%
- Population Healthy Nuclei (%) (HEK-293T; [8]): 84%
- Population Hoechst High Intensity Objects (%) (HEK-293T; [8]): 3%
- Population Membrane Permeable-Phenotype (%) (HEK-293T; [8]): 6%
- Population Mitochondria Different-Phenotype (%) (HEK-293T; [8]): 2%
- Population Mitotic Cells (%) (HEK-293T; [8]): 95%
- Population Normal (%) (HEK-293T; [8]): 96%
- Population Pyknosed Nuclei (%) (HEK-293T; [8]): 3%
- Population Tubulin-Different-Phenotype (%) (HEK-293T; [8]): 9%
- Total Cell Count (HEK-293T; [8]): 1653
- Growth Rate (Fibroblast; 6 h, replicate number 1, timepoint 6 hours): 0
- Growth Rate (Fibroblast; 12 h, replicate number 1, timepoint 12 hours): 0
- Growth Rate (Fibroblast; 12 h, replicate number 2, timepoint 12 hours): 1
- Growth Rate (Fibroblast; 18 h, replicate number 1, timepoint 18 hours): 0
- Growth Rate (Fibroblast; 18 h, replicate number 2, timepoint 18 hours): 1
- Growth Rate (Fibroblast; 24 h, replicate number 1, timepoint 24 hours): 0
- Growth Rate (Fibroblast; 24 h, replicate number 2, timepoint 24 hours): 1
